Laboratory results: publication PMC8273112 (ACS Infectious Diseases, 2021)
Where a name gives a salt, the structure may show the parent alone. Read-outs that look alike come from different tables or passages of the source.

What was measured:
[1] = system: Leishmania donovani; settings: read-out: in vitro IC50 Leishmania donovani; cited from earlier work
[2] = system: P. falciparum; settings: cited from earlier work
[3] = system: P. falciparum strain Tm90–C2B; assay: SYBR Green growth inhibition assay, P. falciparum Tm90-C2B; assay type: cell-based, Plasmodium falciparum; settings: read-out: IC50 Tm90–C2B
Method in brief: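 Human erythrocytes (≤28 days old), 2% hematocrit, asynchronous culture at 0.2% initial parasitemia, in RPMI-1640 with HEPES, hypoxanthine, glucose, glutamine and Albumax II. 2-fold serial dilution starting at 20 μM, quadruplicate. Incubated 72 h at 37 °C under 5% O2/5% CO2/90% N2. SYBR Green I dye-detergent added for at least 1 h in the dark; fluorescence read at 497/520 nm, normalized to untreated wells, plotted against log concentration.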

[4] = system: Plasmodium falciparum strain Dd2; assay: SYBR Green growth inhibition assay, P. falciparum Dd2; assay type: cell-based; settings: read-out: IC50 Dd2
[5] = system: Plasmodium yoelii; assay: Modified 4-day Peters test, murine malaria; assay type: in vivo, Plasmodium yoelii in mice; settings: for P. yoelii ED50 / P. yoelii ED90: oral gavage days 1–4, parasitemia day 5, mice; for P. yoelii NRD (nonrecrudescence dose, cure dose): oral gavage up to 25 mg/kg/day, no parasites at day 30
[6] = system: Plasmodium falciparum strain D6; assay: SYBR Green growth inhibition assay, P. falciparum D6; assay type: cell-based; settings: read-out: IC50 D6
[7] = system: P. falciparum A6 (SB1-A6); assay: SYBR Green growth inhibition assay, P. falciparum A6; assay type: cell-based, Plasmodium falciparum; settings: 72 h, read-out: IC50 A6
Method in brief: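 Asynchronous parasites grown in human erythrocytes in RPMI-1640 with HEPES, hypoxanthine and Albumax II under 5% O2/5% CO2/90% N2 at 37 °C. Test compound in 2-fold serial dilution from 20 μM, run in quadruplicate, at 2% hematocrit and 0.2% starting parasitemia for 72 h. SYBR Green I lysis dye added for ≥1 h in the dark. Fluorescence read at 497/520 nm, normalized to untreated wells and plotted against log concentration.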

[8] = HepG2 cytotoxicity assay; assay type: cell-based, human; settings: human, HepG2 cells
[9] = system: HepG2 cells; assay: HepG2 cytotoxicity assay; assay type: cell-based, human; settings: read-out: IC50 cytotoxicity, 24 h drug, 24 h recovery
[10] = system: Plasmodium yoelii; settings: at any dose level; no reference given; cited from earlier work
[11] = system: P. berghei; settings: cited from earlier work
[12] = system: Toxoplasma gondii; settings: cited from earlier work
[13] = cited from earlier work
[14] = system: Babesia microti; settings: oral; cited from earlier work
[15] = Murine microsomal stability; assay type: in vitro ADME
[16] = Plasmodium falciparum, TM90, 72 h
[17] = Plasmodium falciparum, DD2, 72 h
[18] = Plasmodium falciparum, D6, 72 h
[19] = multidrug-resistant clinical isolate also resistant to atovaquone, 72 h
[20] = multidrug-resistant P. falciparum strain Dd2, 72 h
[21] = P. falciparum pan-sensitive strain D6, 72 h, average of two to four determinations
[22] = in-house derived mutant line resistant to respiratory antagonists

Structure (SMILES) | IC50 [3, 16] [nM] | IC50 [4, 17] [nM] | IC50 [6, 18] [nM] | IC50 ([7]; Plasmodium falciparum) [nM] | IC50 at 24 h [8] [nM] | IC50 [3, 19] [nM] | IC50 [4, 20] [nM] | IC50 [6, 21] [nM] | IC50 [7, 22] [nM] | IC50 [9] [nM] | further results
Cl.Cl.Cl.N=C(N)c1cccc(/C=N/N=C(\N)N/N=C/c2cccc(C(=N)N)c2)c1 [CGP 40215A] | – | – | – | – | – | – | – | – | – | – | IC50 [1]: 18000 nM; IC50 value against P. falciparum in vitro [2]: low micromolar
Cl.N#Cc1ccc(C=NNC(=N)NN=Cc2ccc(C#N)cc2)cc1 [Compound 22, 2,2′-Bis[(4-cyanophenyl)methylene]carbonimidic Dihydrazide Hydrochloride] | 312 | 166 | 58 | 76 | > 200000 | – | – | – | – | – | P. yoelii ED50 [5]: 2.7 mg/kg/day; P. yoelii ED90 [5]: 7.7 mg/kg/day; P. yoelii NRD (nonrecrudescence dose, cure dose) [5]: >25 mg/kg/day
N=C(NN=Cc1ccc([N+](=O)[O-])cc1)NN=Cc1ccc([N+](=O)[O-])cc1 [Compound 27, 2,2′-Bis[(4-nitrophenyl)methylene]carbonimidic Dihydrazide Hydrochloride] | 247 | 198 | 96 | 85 | > 200000 | – | – | – | – | – | –
N=C(NN=Cc1ccc(C(=O)O)cc1)NN=Cc1ccc(C(=O)O)cc1 [Compound 29, 2,2′-Bis[(phenyl-4-carbonate)methylene]carbonimidic Dihydrazide Hydrochloride] | – | – | – | – | – | > 5000 | > 5000 | > 5000 | > 5000 | > 200000 | –
N=C(NN=Cc1ccc(S(N)(=O)=O)cc1)NN=Cc1ccc(S(N)(=O)=O)cc1 [Compound 31, 2,2′-Bis[(4-sulphonamidophenyl)methylene]carbonimidic Dihydrazide Hydrochloride] | – | – | – | – | – | > 5000 | > 5000 | > 5000 | > 5000 | > 200000 | –
N=C(NN=Cc1cccc(-n2cnnn2)c1)NN=Cc1cccc(-n2cnnn2)c1 [Compound 34, 2,2′-Bis[(3-tetrazole-1-phenyl)methylene]carbonimidic Dihydrazide Hydrochloride] | – | – | – | – | – | > 5000 | > 5000 | 1640 | 4790 | 107000 | –
N=C(NN=Cc1ccc(-n2cnnn2)cc1)NN=Cc1ccc(-n2cnnn2)cc1 [Compound 35, 2,2′-Bis[(4-tetrazole-1-phenyl)methylene]carbonimidic Dihydrazide Hydrochloride] | – | – | – | – | – | > 5000 | > 5000 | 838 | > 5000 | > 200000 | –
N=C(NN=Cc1ccc2c(c1)OC(F)(F)O2)NN=Cc1ccc2c(c1)OC(F)(F)O2 [Compound 36, 2,2′-Bis{[4-(2,2-difluoro-2,3-dioxazolo)]phenyl}methylene]carbonimidic Dihydrazide Hydrochloride] | – | – | – | – | – | 905 | 800 | 250 | 235 | > 200000 | –
O=C1C(O)=C([C@H]2CC[C@H](c3ccc(Cl)cc3)CC2)C(=O)c2ccccc21 [atovaquone, reference compound] | > 5000 | < 1 | < 1 | > 5000 | 72000 | – | – | – | – | – | –
CCN(CC)CCCC(C)Nc1ccnc2cc(Cl)ccc12 (centres unmarked) [chloroquine, reference compound] | 297 | 70 | – | 16 | 181000 | – | – | – | – | – | cure in P. yoelii model [10]: not curative
Cl.N=C(NN=Cc1ccc(Cl)cc1)NN=Cc1ccc(Cl)cc1 [robenidine, 1,3-Bis(p-chlorobenzylideneamino)guanidine hydrochloride, reference compound] | 1320 | 814 | 324 | 410 | 30000 | – | – | – | – | – | activity in vivo against P. berghei [11]: moderate activity; in vitro IC50 Toxoplasma gondii [12]: 0.03 µg/mL; absorption [13]: poorly absorbed; murine in vivo nonrecrudescence dose Babesia microti [14]: 100 mg/kg/day; P. yoelii ED50 [5]: 1.6 mg/kg/day; P. yoelii ED90 [5]: 4.9 mg/kg/day; P. yoelii NRD (nonrecrudescence dose, cure dose) [5]: >25 mg/kg/day; murine microsomal stability, t1/2 ([15]; 1 μM, 0.5 mg/mL protein, 37 °C, 1 h, NADPH): 2.6442 h; CLint scaled at 1 μM ([15]; mouse, pooled murine liver microsomes, pH 7.4): 34.4 mL/min/kg; half-life at 1 μM ([15]; mouse, pooled murine liver microsomes, pH 7.4, murine microsomal stability, t1/2, 1 μM, 0.5 mg/mL protein, 37 °C, 1 h, NADPH): > 2.5 h
